Eleven molecules from ChEMBL document CHEMBL1131231, “New azole antifungals. 2. Synthesis and antifungal activity of heterocyclecarboxamide derivatives of 3-amino-2-aryl-1-azolyl-2-butanol” (1998) can be followed below.

In brackets after ≈: the same amount, converted by molar mass.

Test [1] has as its system Candida albicans. In words: In vivo antifungal activity against murine candidosis model after peroral administration with 0.5 mg/kg at various time intervals. (percent protection for 100% mortality with fluconazole-treated group.). Format: functional. As to conditions: route oral. A digest of the protocol: (§1)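 Male mice, groups of 10, infected iv with 0.2 mL Candida albicans at (2–8) × 10⁷ cfu/mL. Oral suspension in 1% Tween + 0.2% carboxymethylcellulose in water, given 1, 4 and 24 h post-infection; vehicle controls and a fluconazole group at the same dose. Survival scored on days 1, 2, 3, 5, 7, 9, reported as % surviving on the day untreated, or fluconazole-treated, mortality reached 100%.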

A short description of test [2]: In vivo antifungal activity against murine candidosis model after peroral administration with 1 mg/kg for 5 days.(percent protection for 100% mortality with untreated group). Format: functional, Mus musculus. As to conditions: route oral. A digest of the protocol:
(§2)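 Second murine systemic Candida albicans model. Mice, n = 10 per group, dosed orally once daily for 5 days after infection. Animals observed for 65 days, with survival rate as read-out and vehicle controls included. Reported as % protection on the day of 100% mortality in the untreated group or in the fluconazole-treated group.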

Test [3] relates to Candida albicans. As to the kind of experiment: In vivo antifungal activity against murine candidosis model after peroral administration with 0.5 mg/kg at various time intervals. (percent protection for 100% mortality with untreated group). It is filed as functional. As to conditions: route oral. A digest of the protocol: as §1
Test [4] is described as follows: The compound was tested in vitro for antifungal activity against 6 filamentous fungi. Format: functional. A digest of the protocol:
(§3)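 Agar dilution on Kimmig's agar with 0.5% glycerol; ATCC or clinical isolates, inocula at 10⁵ cfu/mL. Drugs from 800 μg/mL stock in 50% ethanol, 2-fold serial dilutions 80 to 0.03 μg/mL in plates. Incubated 25 °C, 48 h for yeasts, 120 h for filamentous fungi. Value is geometric mean of MICs (μg/mL); >80 taken as 160, ≤0.03 as 0.03.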

The nature of test [5]: The compound was tested in vitro for antifungal activity against 10 yeasts. Format: functional. A digest of the protocol:
as §3

The subject of test [6] is Mus musculus. As to the kind of experiment: In vivo antifungal activity against murine candidosis model after peroral administration with 1 mg/kg for 5 days.(percent protection for 100% mortality with fluconazole-treated group.). It is filed as functional. As to conditions: route oral. In short, it runs like this: as §2
In test [7] the test system is Mus musculus. As to the kind of experiment: In vivo antifungal activity against murine candidosis model after peroral administration with 2.5 mg/kg at various time intervals. (percent protection for 100% mortality with fluconazole-treated group.). Format: functional. As to conditions: route oral. A digest of the protocol: as §1
Test [8] relates to Mus musculus. In words: In vivo antifungal activity against murine candidosis model after peroral administration with 2.5 mg/kg at various time intervals. (percent protection for 100% mortality with untreated group). As to conditions: route oral. It is filed as functional. A digest of the protocol:
as §1

Test [9] deals with Mus musculus. As to the kind of experiment: In vivo antifungal activity against murine candidosis model after peroral administration with 0.5 mg/kg for 5 days.(percent protection for 100% mortality with fluconazole-treated group.). As to conditions: route oral. Format: functional. A digest of the protocol: as §2
For test [10], the system named is Candida albicans. As to the kind of experiment: In vivo antifungal activity against murine candidosis model after peroral administration with 1 mg/kg at various time intervals. (percent protection for 100% mortality with fluconazole-treated group.). Format: functional. As to conditions: route oral. A digest of the protocol:
as §1

Test [11] has as its system Mus musculus. In words: In vivo antifungal activity against murine candidosis model after peroral administration with 0.5 mg/kg for 5 days.(percent protection for 100% mortality with untreated group). It is filed as functional. The conditions noted are these: route oral. A digest of the protocol:
as §2

Test [12] deals with Candida albicans. In words: In vivo antifungal activity against murine candidosis model after peroral administration with 1 mg/kg at various time intervals. (percent protection for 100% mortality with untreated group). Format: functional. As to conditions: route oral. In short, it runs like this: as §1

On to `C[C@H]([C@](O)(Cn1cncn1)c1ccc(F)cc1F)S(C)(=O)=O` [GENACONAZOLE], for which the Protection amounted to 100% with Candida albicans [1], 100% in test [2], 100% in the test on Candida albicans [3] and 20% in the test on Mus musculus [6]. Also, the MIC in test [4] amounted to 25 µg/mL (≈ 75.5 µM); in test [5] it was 8.7 µg/mL (≈ 26.3 µM).

As to `C[C@@H](NC(=O)c1ccc(-c2cccnc2)s1)[C@](O)(Cn1cncn1)c1ccc(F)cc1F`, the MIC in [4] is over 80 µg/mL; in [5], 1.6 µg/mL (≈ 3.51 µM). For the same molecule, the Protection in the test with Mus musculus [7] is 0%; with Mus musculus [8], 60%.

Regarding `C[C@@H](n1cnc2cc(-c3ccc(C#N)cc3)sc2c1=O)[C@](O)(Cn1cncn1)c1ccc(F)cc1F`, the Protection is recorded as 40% in the test with Mus musculus [9], 100% in the test on Candida albicans [10], 100% in the test with Mus musculus [11] and 100% with Candida albicans [12]. Further, the MIC in [4] turned out to be 13 µg/mL (≈ 25.8 µM); in [5] it was 0.3 µg/mL (≈ 0.595 µM).

Consider `C[C@@H](c1nc(-c2ccc(C#N)cc2)cs1)[C@](O)(Cn1cncn1)c1ccc(F)cc1F` [RAVUCONAZOLE], for which the Protection with Candida albicans [1] came out at 0%; in test [2], 20%; with Candida albicans [3], 50%; with Mus musculus [6] it was 0%. Moreover, the values for the MIC in test [4] and in [5] were 0.8 µg/mL (≈ 1.83 µM) and 0.3 µg/mL (≈ 0.686 µM), respectively.

Take `OC(Cn1cncn1)(Cn1cncn1)c1ccc(F)cc1F` [FLUCONAZOLE]: the Protection (in test [2]; with Candida albicans [3]) was 100% each time. In addition, the figures for the MIC in test [4] and in test [5] were over 80 µg/mL and 30 µg/mL (≈ 98 µM), respectively.

Turning to `Cc1nn(C)c2ncc(C(=O)N[C@H](C)[C@](O)(Cn3cncn3)c3ccc(F)cc3F)c(Cl)c12`, the MIC was over 80 µg/mL in test [4] and 19 µg/mL (≈ 39.9 µM) in test [5]. Also, the Protection with Mus musculus [7] and with Mus musculus [8] was 0% throughout.

As to `C[C@@H](n1cnc2cc(-c3ccc(Cl)cc3)sc2c1=O)[C@](O)(Cn1cncn1)c1ccc(F)cc1F`, the Protection (in test [2]; in the test on Candida albicans [10]; in the test with Mus musculus [6]; in the test on Candida albicans [12]) was 100% throughout. Further, the minimum inhibitory concentration (MIC) in test [4] was found to be 2.2 µg/mL (≈ 4.28 µM); in test [5] it was 0.2 µg/mL (≈ 0.389 µM).

For `Cc1cc2nnc(C(=O)N[C@H](C)[C@](O)(Cn3cncn3)c3ccc(F)cc3F)c(C)n2n1`, the MIC in [4] is over 80 µg/mL; in [5] it was 10 µg/mL (≈ 22.6 µM). Also, the Protection with Mus musculus [7] and in the test with Mus musculus [8] was 0% throughout.

As to `CS(=O)(=O)O.Cc1nc(-c2ccc(C#N)cc2)sc1C(=O)N[C@H](C)[C@](O)(Cn1cncn1)c1ccc(F)cc1F`, the Protection amounted to 100% with Candida albicans [1], 100% in test [2], 100% in the test on Candida albicans [3] and 10% with Mus musculus [6]. The figures for the MIC in test [4] and in test [5] were 4 µg/mL and 1.2 µg/mL, respectively.

With `C[C@@H](c1ncncc1F)[C@](O)(Cn1cncn1)c1ccc(F)cc1F` [VORICONAZOLE], the Protection with Candida albicans [1] was 0%; in test [2], 20%; with Candida albicans [3], 0%; in the test with Mus musculus [6] it was 0%. Moreover, the MIC in [4] amounted to 0.5 µg/mL (≈ 1.43 µM); in test [5] it was 0.6 µg/mL (≈ 1.72 µM).

In the case of `C[C@@H](n1cnc2cc(-c3ccc(C(=N)NC#N)cc3)sc2c1=O)[C@](O)(Cn1cncn1)c1ccc(F)cc1F`, the Protection is listed as under 20% in the test with Candida albicans [10] and 100% in the test with Candida albicans [12]. In addition, the MIC in [4] stood at 80 µg/mL (≈ 146 µM); in test [5] it was 2.7 µg/mL (≈ 4.94 µM).

By MIC is commonly meant the least concentration at which growth counts as inhibited.
